Assay results taken from ChEMBL document CHEMBL6083223, “Development of di-arylated 1,2,4-triazole-based derivatives as therapeutic agents against breast cancer: synthesis and biological evaluation” (RSC Med Chem, 2024).
pIC50: −log10 of the molar value. Each block holds one compound with its values, some of them ahead of it. The source made the active and inactive calls. No cut-off for these calls is given here.

What was measured:
MDA-MB-231 [1] = assay: Antiproliferative activity against human MDA-MB-231 cells assessed as inhibition of cell growth at 10 uM incubated for 48 hrs by MTT assay; format: functional
Summary of the method: (§1)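 Single-concentration screen: cells (ATCC; 37 °C, 5% CO₂) seeded at 4 × 10⁴ per well, adhered overnight, then treated 48 h at 10 μM. Medium removed, MTT (2.5 mg mL⁻¹) added for 4 h, formazan dissolved in DMSO, absorbance read at 570 nm; percent inhibition versus untreated cells.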

MCF7 [2] = assay: Antiproliferative activity against human MCF7 cells assessed as inhibition of cell growth at 10 uM incubated for 48 hrs by MTT assay; format: functional; summary of the method: as §1
MDA-MB-231 [3] = assay: Antiproliferative activity against human MDA-MB-231 cells assessed as inhibition of cell growth incubated for 48 hrs by MTT assay; format: functional, cell-based; conditions: MDA-MB-231, 48 h
ZR-75-1 [4] = assay: Antiproliferative activity against human ZR-75-1 cells assessed as inhibition of cell growth incubated for 48 hrs by MTT assay; format: functional, cell-based; conditions: ZR-75-1, 48 h
MCF7 [5] = assay: Antiproliferative activity against human MCF7 cells assessed as inhibition of cell growth incubated for 48 hrs by MTT assay; format: functional, cell-based; conditions: MCF7, 48 h
Summary of the method: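 MCF-7 exposed 48 h to 0.625, 1.25, 2.5, 5, 10, 20 and 40 μM. MTT (2.5 mg mL⁻¹) added for 4 h, medium removed, formazan solubilized in DMSO, absorbance at 570 nm; percent growth inhibition calculated and IC50 derived.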

ZR-75-1 [6] = assay: Antiproliferative activity against human ZR-75-1 cells assessed as inhibition of cell growth at 10 uM incubated for 48 hrs by MTT assay; format: functional; summary of the method: as §1
[7] = Cytotoxicity against human MCF-10A cells assessed as inhibition of cell growth incubated for 24 hrs by MTT assay; format: toxicity, cell-based
Summary of the method: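 Non-tumorigenic MCF-10A breast epithelial cells in 96-well plates (5% CO₂) exposed 24 h to 10, 50 and 100 μM. MTT (2.5 mg mL⁻¹) for 4 h, formazan dissolved in DMSO, absorbance at 570 nm; percent growth inhibition calculated to estimate IC50.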

MCF7 [8] = assay: Induction of autophagy in human MCF7 cells assessed as increase in autophagosome production at 5 to 20 uM by acridine orange staining based fluorescence microscopic analysis; format: functional, cell-based; conditions: dose 5-20 µM
Summary of the method: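 MCF-7 cells treated at 5, 10 and 20 μM, then stained with 200 nM acridine orange for 10 min at 37 °C and imaged by fluorescence microscopy.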

[9] = Metabolic stability of the compound in human liver microsomes at 5 uM measured for 30 mins in absence of NADPH by substrate depletion method based LC-MS/MS analysis; format: ADME, Microsome; conditions: 0.5 h
Summary of the method: (§2)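 NADPH-free control incubations: microsomes (0.5 mg mL⁻¹) in 100 mM PBS pH 7.4 with 3.3 mM MgCl₂, no NADPH, 37 °C; compound 5 μM, 0–30 min. Acetonitrile quench with diazepam internal standard, LC-MS/MS; percent remaining versus 0 min, triplicate.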

MCF7 [10] = assay: Increase in reactive oxygen species production in human MCF7 cells treated with higher concentrations by DCFH-DA staining based fluorescence microscopic analysis; format: functional, cell-based
[11] = Intrinsic clearance in monkey liver microsomes measured per mg protein; format: ADME, Macaca mulatta, Microsome; conditions: rhesus monkey
Summary of the method: (§3)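 Substrate depletion: microsomes (0.5 mg mL⁻¹ protein) in 100 mM PBS pH 7.4, 3.3 mM MgCl₂, 1.2 mM NADPH, preincubated 5 min at 37 °C; compound spiked at 5 μM, sampled at 0, 15 and 30 min. Quenched with cold acetonitrile containing diazepam internal standard, LC-MS/MS; triplicate. Log-linear plot of remaining substrate (0 min = 100%) gives parameters.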

[12] = Intrinsic clearance in rat liver microsomes measured per mg protein; format: ADME, Microsome; conditions: read-out: CLH; summary of the method: as §3
[13] = Half life in rat liver microsomes; format: ADME, Microsome; summary of the method: as §3
[14] = Metabolic stability of the compound in rat liver microsomes at 5 uM measured for 30 mins in absence of NADPH by substrate depletion method based LC-MS/MS analysis; format: ADME, Microsome; conditions: 0.5 h; summary of the method: as §2
[15] = Half life in monkey liver microsomes; format: ADME, Macaca mulatta, Microsome; conditions: rhesus monkey; summary of the method: as §3
[16] = Half life in human liver microsomes; format: ADME, Microsome; summary of the method: as §3
[17] = Intrinsic clearance in dog liver microsomes measured per mg protein; format: ADME, Canis lupus familiaris, Microsome; conditions: read-out: CLH; summary of the method: as §3
[18] = Intrinsic clearance in mouse liver microsomes measured per mg protein; format: ADME, Microsome; summary of the method: as §3
[19] = Metabolic stability of the compound in mouse liver microsomes at 5 uM measured for 30 mins in absence of NADPH by substrate depletion method based LC-MS/MS analysis; format: ADME, Microsome; conditions: 0.5 h; summary of the method: as §2
[20] = Half life in dog liver microsomes; format: ADME, Canis lupus familiaris, Microsome; summary of the method: as §3
MCF7 [21] = assay: Induction of apoptosis in human MCF7 cells assessed as increase in cleaved PARP protein expression at 5 to 20 uM incubated for 48 hrs by western blot analysis; format: functional, cell-based; conditions: dose 5-20 µM
Summary of the method: (§4)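 MCF-7 cells (1 × 10⁶ per 100 mm dish, RPMI 1640 with 10% FBS) treated 48 h at 5, 10, 15 and 20 μM, 37 °C. RIPA lysates, Bradford-quantified, 50 μg per lane on SDS-PAGE, PVDF transfer, 5% BSA/TBST block; probed for cleaved PARP (1:1000) and Bax (1:400), band densitometry.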

MCF7 [22] = assay: Induction of apoptosis in human MCF7 cells assessed as increase in Bax protein expression at 5 to 20 uM incubated for 48 hrs by western blot analysis; format: functional, cell-based; conditions: dose 5-20 µM; summary of the method: as §4
MCF7 [23] = assay: Induction of apoptosis in human MCF7 cells assessed as disruption of mitochondrial […] membrane potential by measuring decrease in fluorescence intensity at 5 to 20 uM incubated for 30 mins by Rhodamine123 staining based fluorescence microscopic analysis; format: functional, cell-based; conditions: dose 5-20 µM
Summary of the method: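 MCF-7 cells treated at 5, 10 and 20 μM; rhodamine 123 (1 μg) added 30 min before the end of treatment, cells rinsed with PBS and examined under a fluorescence microscope for loss of mitochondrial fluorescence.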

[24] = Half life in mouse liver microsomes; format: ADME, Microsome; summary of the method: as §3
[25] = Intrinsic clearance in human liver microsomes measured per mg protein; format: ADME, Microsome; summary of the method: as §3
[26] = Metabolic stability of the compound in dog liver microsomes at 5 uM measured for 30 mins in absence of NADPH by substrate depletion method based LC-MS/MS analysis; format: ADME, Canis lupus familiaris, Microsome; conditions: 0.5 h; summary of the method: as §2
[27] = Metabolic stability of the compound in monkey liver microsomes at 5 uM measured for 30 mins in absence of NADPH by substrate depletion method based LC-MS/MS analysis; format: ADME, Macaca mulatta, Microsome; conditions: rhesus monkey, 0.5 h; summary of the method: as §2

Structure (SMILES): c1cc2c(cc1-c1ncn(-c3ccc4c(c3)OCO4)n1)OCO2
inhibition at 10 µM (MDA-MB-231 [1]): 17.1%
inhibition at 10 µM (MCF7 [2]): 8.99%

Structure (SMILES): COc1cc(-n2cnc(-c3cc(Cl)cc(Cl)c3)n2)cc(OC)c1OC
inhibition at 10 µM (MDA-MB-231 [1]): 17.4%
inhibition at 10 µM (MCF7 [2]): 0%

pIC50 (MDA-MB-231 [3]): 4.82
pIC50 (MCF7 [5]): 5.28
Structure (SMILES): COc1cc(-n2cnc(-c3ccc4nc[nH]c4c3)n2)cc(OC)c1OC
inhibition at 10 µM (MDA-MB-231 [1]): 31.6%
inhibition at 10 µM (MCF7 [2]): 58.5%
pIC50 (ZR-75-1 [4]): 4.03
inhibition at 10 µM (ZR-75-1 [6]): 21.2%
IC50 at 24 h [7]: > 100 µM

Structure (SMILES): COc1ccc(-n2cnc(-c3ccc(F)c(F)c3)n2)cc1OC
inhibition at 10 µM (MDA-MB-231 [1]): 7.98%
inhibition at 10 µM (MCF7 [2]): 16.1%

Structure (SMILES): COc1cc(-n2cnc(-c3cccc4ccccc34)n2)cc(OC)c1OC
inhibition at 10 µM (MDA-MB-231 [1]): 22.6%
inhibition at 10 µM (MCF7 [2]): 13.4%

Stability [9]: Stable
microsomal CLint [11]: 23 µL/min/mg
microsomal CLint [12]: > 86.1 µL/min/mg
pIC50 (MDA-MB-231 [3]): 4.77
half-life [13]: < 30 min
Stability [14]: Stable
half-life [15]: 60 min
pIC50 (MCF7 [5]): 5.32
half-life [16]: > 60 min
microsomal CLint [17]: > 53 µL/min/mg
microsomal CLint [18]: 41 µL/min/mg
Stability [19]: Stable
half-life [20]: < 30 min
half-life [24]: 34 min
microsomal CLint [25]: 13 µL/min/mg
Stability [26]: Stable
Stability [27]: Stable
Structure (SMILES): COc1ccc(-c2ncn(-c3cc(OC)c(OC)c(OC)c3)n2)cc1F
Activity (MCF7 [8]): Active
inhibition at 10 µM (MDA-MB-231 [1]): 32.1%
Activity (MCF7 [10]): Active
inhibition at 10 µM (MCF7 [2]): 51.3%
pIC50 (ZR-75-1 [4]): 4.47
Activity (MCF7 [21]): Active
Activity (MCF7 [22]): Active
Activity (MCF7 [23]): Active
inhibition at 10 µM (ZR-75-1 [6]): 6.41%
IC50 at 24 h [7]: > 100 µM

Structure (SMILES): COc1cc(-n2cnc(-c3cccc(O)c3)n2)cc(OC)c1OC
inhibition at 10 µM (MDA-MB-231 [1]): 10.4%
inhibition at 10 µM (MCF7 [2]): 32.8%
inhibition at 10 µM (ZR-75-1 [6]): 8.54%

Structure (SMILES): COc1ccc(-n2cnc(-c3ccc(F)cc3)n2)cc1OC
inhibition at 10 µM (MDA-MB-231 [1]): 16.8%
inhibition at 10 µM (MCF7 [2]): 17.6%

Structure (SMILES): COc1cc(-n2cnc(-c3cccc(C=O)c3)n2)cc(OC)c1OC
inhibition at 10 µM (MDA-MB-231 [1]): 22.6%
inhibition at 10 µM (MCF7 [2]): 13.4%

Structure (SMILES): COc1ccc(-n2cnc(-c3cccc(C(F)(F)F)c3)n2)cc1OC
inhibition at 10 µM (MDA-MB-231 [1]): 12.8%
inhibition at 10 µM (MCF7 [2]): 18.4%

Structure (SMILES): COc1ccc(-c2ncn(-c3cc(OC)c(OC)c(OC)c3)n2)cc1OC
inhibition at 10 µM (MDA-MB-231 [1]): 23.5%
inhibition at 10 µM (MCF7 [2]): 28.9%
